In ChEMBL document CHEMBL1132142, “Extension of the polyanionic cosalane pharmacophore as a strategy for increasing anti-HIV potency” (J Med Chem, 1999) one finds Cytotoxicity and EC50 data, which are given here for 11 compounds.

The subject of experiment [1] is CEM-SS. The experiment in a line: The compound was evaluated for cytotoxicity in CEM-SS cells. The experiment is classed as functional, Homo sapiens. In a few lines: (§1)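 Uninfected cells (CEM-SS or MT-4, per line) were incubated with the drug in a microtiter XTT assay. Viability was expressed as percent of the uninfected drug-free control. CC50 is the concentration causing 50% cell death. Triplicates were run per plate on two sister plates, and the two plate values were averaged.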

Experiment [2] relates to CEM-SS. The experiment in a line: The compound was evaluated for inhibition of cytopathic effect of HIV-1 RF in CEM-SS cells. The experiment is classed as functional, cell-based, Homo sapiens. In a few lines:
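XTT-based microtiter cytoprotection assay measuring protection from HIV-1-induced cytopathic effect, read as percent of the uninfected drug-free control. EC50 is the concentration giving 50% protection in infected cultures. Results were confirmed by cell-free supernatant reverse transcriptase and p24 levels. Each plate was run in triplicate, and the EC50 values from two sister plates were averaged.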

Experiment [3] concerns MT4. The experiment in a line: The compound was evaluated for cytotoxicity in MT-4 cells. The experiment is classed as functional, Homo sapiens. The method in brief: as §1
Experiment [4] has as its system MT4. As to the kind of experiment: The compound was evaluated for inhibition of cytopathic effect of HIV-1 IIIB in MT-4 cells. The experiment is classed as functional, cell-based, Homo sapiens.
Experiment [5] deals with MT4. The experiment in a line: The compound was evaluated for inhibition of cytopathic effect of HIV-2ROD in MT-4 cells. The experiment is classed as functional, cell-based, Homo sapiens. (Protection from cytopathic effect is a common read-out in antiviral testing.)
Experiment [6] concerns CEM-SS. As to the kind of experiment: The compound was evaluated for uM. The experiment is classed as functional, cell-based, Homo sapiens.

SMILES strings stand for the structures.

The term EC50 denotes the concentration at which the effect is half-maximal. Low readings indicate a more potent agent, high ones a less potent agent. Take `CC(C)CCCC(C)[C@H]1CC[C@H]2[C@@H]3CCC4C[C@@H](CCC=C(c5cc(Cl)c(OCc6ccccc6C(=O)[O-])c(C(=O)[O-])c5)c5cc(Cl)c(OCc6ccccc6C(=O)[O-])c(C(=O)[O-])c5)CC[C@]4(C)[C@H]3CC[C@]12C.[Na+].[Na+].[Na+].[Na+]` (stereo partly specified): the Cytotoxicity in the experiment on CEM-SS [1] was greater than 316 µM; in the experiment with MT4 [3], 52 µM. Besides, the EC50 in the experiment on CEM-SS [2] (cem-ss) was 17.9 µM; with MT4 [4] (mt4) it was 22.1 µM; with MT4 [5] (mt4), greater than 52 µM.

For `CC(C)CCCC(C)[C@H]1CC[C@H]2[C@@H]3CCC4C[C@@H](CCC=C(c5cc(Cl)c(O)c(C(=O)O)c5)c5cc(Cl)c(O)c(C(=O)O)c5)CC[C@]4(C)[C@H]3CC[C@]12C` (stereo partly specified), the Cytotoxicity in the experiment with CEM-SS [1] was greater than 200 µM; in the experiment on MT4 [3], greater than 125 µM. Besides, the EC50 in the experiment with MT4 [4] (Homo sapiens, MT4) amounted to 3 µM; in the experiment on MT4 [5] (Homo sapiens, MT4), 4 µM.

In the case of `CC(C)CCCC(C)[C@H]1CC[C@H]2[C@@H]3CCC4C[C@@H](CCC=C(c5cc(Cl)c(OCc6cccc([N+](=O)[O-])c6)c(C(=O)O)c5)c5cc(Cl)c(OCc6cccc([N+](=O)[O-])c6)c(C(=O)O)c5)CC[C@]4(C)[C@H]3CC[C@]12C` (stereo partly specified), the Cytotoxicity in the experiment on CEM-SS [1] was 16 µM; in the experiment with MT4 [3] it was 97 µM. Also, the concentration giving a half-maximal response (EC50) entry in the experiment on CEM-SS [6] is “Not Active”; in the experiment with MT4 [4] (mt4) it was greater than 125 µM; in the experiment with MT4 [5] (mt4), greater than 125 µM.

Regarding `CC(C)CCCC(C)[C@H]1CC[C@H]2[C@@H]3CCC4C[C@@H](CCC=C(c5cc(Cl)c(OCc6ccccc6C(=O)O)c(C(=O)O)c5)c5cc(Cl)c(OCc6ccccc6C(=O)O)c(C(=O)O)c5)CC[C@]4(C)[C@H]3CC[C@]12C` (stereo partly specified), the Cytotoxicity in the experiment with CEM-SS [1] is greater than 316 µM; with MT4 [3] it was 37 µM. Also, the EC50 with MT4 [4] (Homo sapiens, MT4) is greater than 37 µM; in the experiment on MT4 [5] (Homo sapiens, MT4), greater than 37 µM.

In the case of `CC(C)CCCC(C)[C@H]1CC[C@H]2[C@@H]3CCC4C[C@@H](CCC=C(c5cc(Cl)c(OCc6cccc(C(=O)[O-])c6)c(C(=O)[O-])c5)c5cc(Cl)c(OCc6cccc(C(=O)[O-])c6)c(C(=O)[O-])c5)CC[C@]4(C)[C@H]3CC[C@]12C.[Na+].[Na+].[Na+].[Na+]` (stereo partly specified), the Cytotoxicity was greater than 316 µM in the experiment with CEM-SS [1] and 35 µM in the experiment on MT4 [3]. Besides, the EC50 with CEM-SS [2] (cem-ss) is 7.6 µM; in the experiment with MT4 [4] (mt4), 2.4 µM; in the experiment on MT4 [5] (mt4), greater than 35 µM.

As for `CC(C)CCCC(C)[C@H]1CC[C@H]2[C@@H]3CCC4C[C@@H](CCC=C(c5cc(Cl)c(OCc6ccc([N+](=O)[O-])cc6)c(C(=O)O)c5)c5cc(Cl)c(OCc6ccc([N+](=O)[O-])cc6)c(C(=O)O)c5)CC[C@]4(C)[C@H]3CC[C@]12C` (stereo partly specified), the Cytotoxicity is greater than 316 µM with CEM-SS [1] and 83 µM in the experiment on MT4 [3]. Besides, the EC50 result with CEM-SS [6] was “Not Active”; in the experiment on MT4 [4] (Homo sapiens, MT4) it was greater than 83 µM; in the experiment on MT4 [5] (mt4) it was greater than 83 µM.

Regarding `CC(C)CCCC(C)[C@H]1CC[C@H]2[C@@H]3CCC4C[C@@H](CCC=C(c5cc(Cl)c(OCc6ccccc6[N+](=O)[O-])c(C(=O)O)c5)c5cc(Cl)c(OCc6ccccc6[N+](=O)[O-])c(C(=O)O)c5)CC[C@]4(C)[C@H]3CC[C@]12C` (stereo partly specified), the Cytotoxicity turned out to be 66 µM in the experiment with CEM-SS [1] and 108 µM in the experiment on MT4 [3]. Moreover, in the experiment on CEM-SS [6], the EC50 result is “Not Active”.

As to `CC(C)CCCC(C)[C@H]1CC[C@H]2[C@@H]3CCC4C[C@@H](CCC=C(c5cc(Cl)c(OCc6cccc([N+](=O)[O-])c6)c(C(=O)[O-])c5)c5cc(Cl)c(OCc6cccc([N+](=O)[O-])c6)c(C(=O)[O-])c5)CC[C@]4(C)[C@H]3CC[C@]12C.[Na+].[Na+]` (stereo partly specified), the Cytotoxicity in the experiment on CEM-SS [1] is greater than 316 µM; in the experiment with MT4 [3], greater than 125 µM. In addition, the EC50 worked out at 21.5 µM with CEM-SS [2] (Homo sapiens, CEM-SS); 48 µM in the experiment on MT4 [4] (mt4); 29 µM in the experiment on MT4 [5] (mt4).

In the case of `CC(C)CCCC(C)[C@H]1CC[C@H]2[C@@H]3CCC4C[C@@H](CCC=C(c5cc(Cl)c(OCc6cccc(C(=O)O)c6)c(C(=O)O)c5)c5cc(Cl)c(OCc6cccc(C(=O)O)c6)c(C(=O)O)c5)CC[C@]4(C)[C@H]3CC[C@]12C` (stereo partly specified), the Cytotoxicity in the experiment on CEM-SS [1] was greater than 316 µM; in the experiment on MT4 [3] it was 29 µM. The EC50 was 5.7 µM in the experiment with CEM-SS [2] (Homo sapiens, CEM-SS); 2.2 µM in the experiment on MT4 [4] (Homo sapiens, MT4); greater than 29 µM in the experiment on MT4 [5] (Homo sapiens, MT4).

`CC(C)CCCC(C)[C@H]1CC[C@H]2[C@@H]3CCC4C[C@@H](CCC=C(c5cc(Cl)c(OCc6ccc([N+](=O)[O-])cc6)c(C(=O)[O-])c5)c5cc(Cl)c(OCc6ccc([N+](=O)[O-])cc6)c(C(=O)[O-])c5)CC[C@]4(C)[C@H]3CC[C@]12C.[Na+].[Na+]` (stereo partly specified): the Cytotoxicity in the experiment with CEM-SS [1] is greater than 316 µM; in the experiment with MT4 [3], greater than 125 µM. The half-maximal effective concentration (EC50) in the experiment on CEM-SS [2] (Homo sapiens, CEM-SS) worked out at 78.2 µM; in the experiment with MT4 [4] (mt4) it was 80 µM; in the experiment with MT4 [5] (mt4) it was 33 µM.

Turning to `CC(C)CCCC(C)[C@H]1CC[C@H]2[C@@H]3CCC4C[C@@H](CCC=C(c5cc(Cl)c(OCc6ccccc6[N+](=O)[O-])c(C(=O)[O-])c5)c5cc(Cl)c(OCc6ccccc6[N+](=O)[O-])c(C(=O)[O-])c5)CC[C@]4(C)[C@H]3CC[C@]12C.[Na+].[Na+]` (stereo partly specified), the Cytotoxicity with CEM-SS [1] is greater than 316 µM; with MT4 [3], 99 µM. Further, the EC50 in the experiment on CEM-SS [2] (Homo sapiens, CEM-SS) was 12.2 µM; with MT4 [4] (Homo sapiens, MT4) it was greater than 125 µM; in the experiment on MT4 [5] (Homo sapiens, MT4) it was greater than 125 µM.
